According to ChEMBL document CHEMBL4513216, “Probing the Open Global Health Chemical Diversity Library for Multistage-Active Starting Points for Next-Generation Antimalarials” (ACS Infect Dis, 2020):

assay: Toxicity liver stage against HepG2, at 10uM; type: cell-based; design: test concentration 10 uM, cell line HepG2-A16-CD81EGFP; conditions: human, HepG2-A16-CD81EGFP cells; read-out: INHIBITION
How it was run: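 Uninfected HepG2-A16-CD81EGFP cells, 3 × 10^3 per well, 1536-well, plated on prespotted compound at 10 μM final, parasite-free screening media added to match infected plates; puromycin 10 μM positive, DMSO 0.5% negative; run in parallel with 48 h PbLuc assay at 37 °C, 5% CO2; viability by CellTiter-Glo luminescence, normalized to controls.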

SMILES	cytotoxicity at 10 µM
Cc1nc(-c2ccoc2)n(CC(=O)NCC(C)C)c1C	-1.49%
NC1(CNC(=O)c2cc3ccccc3[nH]2)CCCC1	15.5%
COc1ccc2c(c1)CN(C)C(=O)CCN2CC(O)C(F)(F)F (configuration not stated)	-6.84%
Cc1occc(=O)c1OCC(=O)N1CCc2ccccc2C1	-0.765%
CCN(c1ccsc1C(=O)N1CCC(C)CC1)S(=O)(=O)c1ccccc1	14.7%
O=C(c1ccco1)N1CCCC2(CN(Cc3ccoc3)CCO2)C1 (configuration not stated)	-2.59%
Cc1cc(NCCO)nc(N2CCN(C)CC2)c1C#N	-17.4%
Cn1cc(CN2CCCn3cnc(CN4CCCC4=O)c3C2)cn1	-1.39%
Cc1ccoc1C(=O)N1CC[C@H]2O[C@@H](C)C[C@H]2C1	-4.93%
O=C(c1ccsc1)N1CCc2c(COCc3ccncc3)cncc2C1	-1.48%
CC(C)N1CCCCC1c1cc(CO)[nH]n1 (configuration not stated)	4.61%
O=C(NC1CC1)c1cc(C2CCCN(Cc3ccccn3)C2)no1 (configuration not stated)	-31.9%
O=C(Cc1ccccn1)N1CCC(c2noc(-c3ccncc3)n2)CC1	-26.8%
O=C(c1ccco1)N1CCC(n2nc(-c3ccco3)ccc2=O)CC1	-20.5%
Cc1ccc2nc(C3CCN(CC(C)C)CC3)nc(O)c2c1	7.69%
N#CCCN(CCC#N)Cc1ccc(Br)c2cccnc12	1.73%
CCC1(CC)CC(=O)N(CC(O)c2cccc(Br)c2)C1=O (configuration not stated)	3.89%
Cn1cc(C(=O)N2CCN(Cc3cscn3)CC2)ccc1=O	-4.79%
Cc1ccc(C(=O)NCCCS(=O)(=O)c2ccccc2)c(=O)[nH]1	-4.97%
CC(C(=O)Nc1ccnn1C(C)C)N1CCN(Cc2ccccc2)CC1 (configuration not stated)	-7.55%
CN(Cc1ccc(F)cc1)S(=O)(=O)N1CCOCC1	2.35%
Cc1cc(C)n(CCCNC(=O)C(C)NC(=O)CC2CCCCC2)n1 (configuration not stated)	-1.06%
CCOC(=O)c1nc(CN2CCN(C(=O)NC3CCCCC3)CC2)cs1	-3.47%
O=C(NC(CN1CCCC1)c1ccccc1)c1c(O)cc(F)cc1F (configuration not stated)	-2.3%

SMILES	cytotoxicity at 10 µM
CC(C)c1nsc(N2CCSCC2)n1	-11.6%
CC(=O)c1cccc(NC(=O)N2CCCCC2CN2CCCC2=O)c1 (configuration not stated)	0.582%
Cc1ccccc1C1(CNC(=O)c2cccc(S(C)(=O)=O)c2)CC1	-0.185%
Cn1cnnc1C1CCN(c2cncc(-n3cccn3)n2)CC1	-8.37%
CCC(C)NC(=O)Cc1c(C)nc2c(c1C)c(=O)[nH]n2C (configuration not stated)	-11.4%
CCn1c(CN(C)C)nnc1C1CCN(Cc2ccccn2)CC1	12.5%
O=C(CC1CCc2ccccc21)NCCSc1ccccn1 (configuration not stated)	-0.214%
CCC[C@@H]1CN(c2ncnc3sccc23)C[C@H]1C(=O)O	1.96%
Cc1nc(CCN2CCCCC2)n(-c2ccc(F)cc2)n1	-2.23%
CCN(Cc1cnn(CC)c1)Cc1c(Cl)cncc1Cl	-2.65%
CCOc1ccccc1-n1c(C2CC2)n[nH]c1=O	1.12%
O=C(c1ccc(C2CCNC2)cc1)N1CCC(N2CCC(O)CC2)CC1 (configuration not stated)	-7.62%
COc1ccc(-c2nc(CN3CCOCS3(=O)=O)c(C)o2)cc1	-0.0714%
Cc1ccc(NC(=O)N2CCCC2)c(OCC2CCCO2)c1 (configuration not stated)	6.36%
O=C(CCOc1cccc(Cl)c1)N1CCN(c2cnccn2)CC1	-0.284%
O=C(NCc1nnc2n1CCC2)N1CCc2sccc2C1	-12.5%
CN(C)CCC1CCN(Cc2ccn(C)c(=O)c2)CC1	-12.5%
COc1ccc(C(=O)N(C)Cc2nnc3ccccn23)c(OC)c1OC	-11.5%
Cc1nc(C)n(CC2CCCN2CCC(=O)N2CCCCC2)n1 (configuration not stated)	-2.67%
O=C(CCc1ccccn1)N1CCCC1	-6.96%
Cc1ncc(CN2CCOC(CN(C)c3cccnn3)C2)s1 (configuration not stated)	2.86%
CC(C)(C)c1cn2nc(N3CCCC(Cn4cncn4)C3)sc2n1 (configuration not stated)	-9.32%
Cc1nc(Nc2nncs2)cc(C2CCCN2)n1 (configuration not stated)	-1.03%
